ANO1 activ: activates or potentiates the mouse TMEM16A chloride channel | Q8BHY3 | HEK293 TMEM16A/YFP-H148Q/I152L, iodide quench fluorescence; hits give low values | B-score at 10 µM | 340,000 tested, 0.3% active;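 active means fluorescence-ratio B-score plate-corrected deviation score at least 3 library SD below zero, with starting fluorescence score within 5 deviations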;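 further: channel opened by trigger with iodide after compound preincubation; score built on the fluorescence ratio of max minus min over baseline; more negative score means more quench and so TMEM16A activation or potentiation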
Target sequence (Q8BHY3 whole entry, looked up): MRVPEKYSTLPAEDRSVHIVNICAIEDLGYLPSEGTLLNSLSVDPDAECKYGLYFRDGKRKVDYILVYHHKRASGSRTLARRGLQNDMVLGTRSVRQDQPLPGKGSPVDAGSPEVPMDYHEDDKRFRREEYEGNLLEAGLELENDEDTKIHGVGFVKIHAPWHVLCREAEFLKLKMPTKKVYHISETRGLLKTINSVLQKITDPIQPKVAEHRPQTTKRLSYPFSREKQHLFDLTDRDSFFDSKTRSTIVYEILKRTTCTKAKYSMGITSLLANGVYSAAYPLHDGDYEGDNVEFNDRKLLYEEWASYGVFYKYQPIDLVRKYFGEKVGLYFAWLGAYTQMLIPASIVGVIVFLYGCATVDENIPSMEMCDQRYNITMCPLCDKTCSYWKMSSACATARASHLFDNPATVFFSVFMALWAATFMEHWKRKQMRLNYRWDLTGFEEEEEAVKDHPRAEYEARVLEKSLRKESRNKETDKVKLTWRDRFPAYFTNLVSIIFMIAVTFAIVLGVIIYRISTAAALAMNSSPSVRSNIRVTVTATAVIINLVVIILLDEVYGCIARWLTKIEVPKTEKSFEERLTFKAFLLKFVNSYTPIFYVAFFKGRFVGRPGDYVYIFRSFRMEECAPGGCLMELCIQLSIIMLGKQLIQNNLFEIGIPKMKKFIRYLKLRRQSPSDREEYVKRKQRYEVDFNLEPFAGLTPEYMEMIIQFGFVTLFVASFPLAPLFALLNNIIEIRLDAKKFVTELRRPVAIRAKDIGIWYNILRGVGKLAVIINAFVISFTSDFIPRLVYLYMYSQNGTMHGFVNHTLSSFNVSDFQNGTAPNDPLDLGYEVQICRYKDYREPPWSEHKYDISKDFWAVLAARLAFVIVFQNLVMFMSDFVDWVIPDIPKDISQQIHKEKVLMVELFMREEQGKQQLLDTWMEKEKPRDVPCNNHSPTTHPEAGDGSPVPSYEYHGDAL
ANO1 block: blocks the mouse calcium-activated chloride channel TMEM16A; HEK293 TMEM16A/YFP iodide influx fluorescence, ionomycin; normalized B-score (activity score, 25-100; higher = stronger inhibition) at 10 µM; 310,000 tested, 1.2% active; AID 588511;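 active means ratio plate-corrected score three or more library SD toward inhibition, starting fluorescence score within five deviations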;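 further: score derived from kinetic fluorescence span divided by baseline fluorescence per well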
TAAR1 antag: antagonists of human TAAR1; Q96RJ0; CHO RD-HGA16 TAAR1, Fluo-8 calcium fluorescence, antagonist; inhibition, % at 3 µM; 360,000 tested, 1.5% active; AID 624466;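 active means inhibition above a per-plate cutoff, the mean inhibition of test compounds on that plate plus 3 SD, cut at about 49% in these data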;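 further: 0% = DMSO plus EC80 beta-PEA response and 100% = DMSO alone without agonist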
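Test system – hTAAR1-expressing CHO RD-HGA16 cells, Gα16-coupled · Also added – β-PEA at EC80 concentration, post-compound challenge · Compound – 3 µM, single point · Incubation – dye loading 75 min at 37 °C, then 30 min room temperature · Measured by – Fluo-8 intracellular calcium dye fluorescence, real-time kinetic reads · Benchmarks – vehicle and agonist controls · Replicates – singlicate, one well per test compound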
TAAR1 ag: human TAAR1 agonism | activation, % at 3 µM | Q96RJ0 | AID 624467 | 360,000 tested, 0.99% active | CHO RD-HGA16 TAAR1, Fluo-8 calcium fluorescence; vehicle wells 0%, saturating PEA agonist 100%;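 active means activation above the mean activation of all test compounds in the run plus 3 SD, cut at about 38% in these data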
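Signal – calcium-sensitive Fluo-8 signal, excitation 470-495, emission 515-575 nm · System – RD-HGA16 (CHO) cells co-expressing Gα16 and hTAAR1 · Incubation – 17-24 h seeding, 75 min 37 °C dye, 30 min RT · Compound dosing – 3 µM single concentration · Repeats – no replicates (n 1)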
CRFBP-R2 block: CRF-BP/CRF-R2 complex antagonism | AID 588475 | 350,000 tested, 0.59% active | inhibition, % at 11.8 µM | HEK293 CRF-R2/CRF-BP, CRF-induced calcium fluorescence;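 active means inhibition of the ligand-induced calcium signal above about 50% at the single tested concentration, limit read from the data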
CRFBP-R2 agonist: CRF-BP/CRF-R2 complex agonism | HEK293 CRF-R2/CRF-BP, calcium dye fluorescence (FLIPR); percent of saturating CRF peptide response | activation, % at 13.2 µM | 350,000 tested, 0.46% active | AID 588473;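 active means activation of at least 50%, plus an integration ratio under a set limit after plate pattern correction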;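 further: plate controls were neutral control wells without compound for no effect and CRF at EC100 for full effect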
TAAR1 nonsel count: nonselective antagonist in TAAR1 antagonist counter-screen. shares compounds with TAAR1 antag. counterscreen cell line, calcium fluorescence, antagonist mode. inhibition, % at 3 µM. 2,400 tested, 77% active. AID 651780; in the data active means inhibition above about 22%;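 further: CHO-Ga16 host cells stimulated with ATP at an EC80 level; 0% = agonist EC80 plus vehicle and 100% = vehicle without agonist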
TAAR1 ant conf: human TAAR1 antagonism, confirmed | AID 651785 | inhibition, % at 3 µM | shares compounds with TAAR1 antag | 2,400 tested, 40% active | TAAR1-expressing cells, fluorescence antagonist read-out; in the data active means inhibition above about 49%;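 further: CHO-Ga16 host cells challenged with agonist PEA near its EC80; 0% = agonist at EC80 plus vehicle and 100% = vehicle with no agonist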
Ga16 nonsel ag: nonselective Ga16 agonist in TAAR1 antagonist counter-screen; shares compounds with TAAR1 antag; Ga16-expressing cells, calcium fluorescence, agonist counterscreen; activation, % at 3 µM; 2,400 tested, 18% active; AID 651953; in the data active means activation above about 12%;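 further: 0% = vehicle wells and 100% = saturating stimulus response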
TAAR1 ag counter: counter-screen for human TAAR1 antagonists: TAAR1 agonists | shares compounds with TAAR1 antag | hTAAR1 cell line, fluorescence activation, agonist mode | activation, % at 3 µM | 2,400 tested, 2% active; in the data active means activation above about 37%;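 further: CHO cells stably expressing TAAR1 with calcium dye readout; 0% = DMSO vehicle and 100% = full agonist response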
The depositor's hits bear a star; i = inactive; x = no result given. In the library only some 3.9% were active in any assay of this set; here they are far more common.

SMILES | ANO1 activ | ANO1 block | TAAR1 antag | TAAR1 ag | CRFBP-R2 block | CRFBP-R2 agonist | TAAR1 nonsel count | TAAR1 ant conf | Ga16 nonsel ag | TAAR1 ag counter
COc1cc(C(=O)N/N=C/c2cc([N+](=O)[O-])cs2)cc(OC)c1OC | i | i | 102* | -4 | -18 | -3 | 4 | 5 | 0 | 0
C/C(=N\Nc1cc(C)nc(-c2ccccc2O)n1)c1ccccc1 | i | i | 29 | 12 | -66 | 1 | x | x | x | x
CC(C)CN(C(=O)COC(=O)/C=C/c1ccc(Cl)c(Cl)c1)c1c(N)n(Cc2ccccc2)c(=O)[nH]c1=O | i | x | -18 | 4 | 10 | 4 | x | x | x | x
C=CCn1c2ccccc2c(=O)c2cc(C#CC[C@@H](C)O)ccc21 | i | x | 9 | 4 | 4 | -2 | x | x | x | x
COC(=O)C1=C(C)N(Cc2cccc(C(F)(F)F)c2)C(=NCc2ccc(C(F)(F)F)cc2)NC1c1cccc(F)c1 (stereo unspecified) | x | x | 14 | 14 | x | x | x | x | x | x
CSc1nc(N)nc2c1ncn2CC(=O)NCC1CCCO1 (stereo unspecified) | i | x | 3 | 1 | 0 | -1 | x | x | x | x
CCCOc1ccc(F)cc1-c1cc(C(=O)NCCOC)[nH]n1 | x | x | 3 | -1 | x | x | x | x | x | x
COc1ccc(-c2cc(C(=O)N(C)Cc3ccc(F)cc3)c3ccccc3n2)cc1OC | i | i | 72* | 5 | 12 | 1 | 26* | 48 | 6 | 4
O=C(O)/C=C\C(=O)Nc1ccccc1C(=O)N1CCC(O)(c2ccc(Cl)cc2)CC1 | i | x | -7 | 5 | -8 | 3 | x | x | x | x
COc1ccc(-c2c(C#N)c(SCc3c(C)noc3C)nc3c2C(=O)CC(C)(C)C3)cc1 | i | i | -8 | 2 | 5 | 9 | x | x | x | x
N=c1c2c(ncn1CCN1CCOCC1)Oc1cc(O)ccc1C2c1ccccc1 (stereo unspecified) | i | i | 75* | 18 | -2 | -1 | 22* | 40 | 8 | 10
CCOc1cc(N2CCOCC2)c(OCC)cc1NC(=O)CSc1nnc(N)s1 | i | x | 100* | -2 | 1 | -2 | 7 | -4 | 4 | 4
COc1ccc(NS(=O)(=O)c2ccc(OCC(=O)N3CCOCC3)cc2)cc1 | i | i | -6 | 10 | 25 | 2 | x | x | x | x
C[C@H](O)[C@@H]1CN2CCc3c([nH]c4c(-c5ccccc5)cccc34)[C@@H]2C[C@@H]1N(C)C(=O)Nc1ccccc1 | x | x | -19 | 16 | x | x | x | x | x | x
CC1C(=O)N(Cc2cn(CC3CCCCC3)nn2)CCS(=O)(=O)N1Cc1ccc(-c2cccc(CO)c2)cc1 (stereo unspecified) | x | x | 39 | 14 | -10 | 2 | x | x | x | x
Cc1ccc(COC(=O)CCN=C2NS(=O)(=O)c3ccccc32)cc1 | i | i | -6 | 3 | 1 | 1 | x | x | x | x
CCCCn1nnnc1C(c1cc2ccccc2o1)N1CCOCC1 (stereo unspecified) | x | x | -7 | -1 | x | x | x | x | x | x
O=C1NC[C@H](c2ccccc2)OC(=O)[C@H](Cc2ccc(F)cc2)C/C=C\C[C@@H]1CC(=O)N(CCO)Cc1ccccc1 | i | x | 77* | 32 | -8 | -3 | 32* | 47 | 9 | 7
Cn1c(SCC(=O)c2ccc(O)cc2O)nnc1-c1ccccc1 | i | i | -5 | 6 | -4 | 1 | x | x | x | x
CC1(C)C(=O)N(CCN2CCC(C(=O)c3ccc(F)cc3)CC2)c2ccccc21 | i | i | 87* | 13 | -7 | -1 | 37* | 56* | 12* | 10
O=C(Nc1cccc(S(=O)(=O)C(F)F)c1)c1ccc(S(=O)(=O)N2CCCCC2)cc1 | i | i | 64* | 15 | -47 | 7 | 35* | 37 | 9 | 4
Cc1cc(C)c(CNC(=O)c2cc(C3CC3)nc3c2cnn3C(C)C)c(=O)[nH]1 | i | x | -2 | 3 | -22 | -2 | x | x | x | x
O=C(Nc1ccc2oc(-c3cccnc3)nc2c1)c1ccc(Br)o1 | i | i | 52* | 20 | 13 | 2 | 17 | 25 | 4 | 5
CCCCNc1c(-c2cccc(-c3cc(C(C)=O)cs3)c2)nc2ccc(C)cn12 | i | i | 68* | 15 | -4 | 0 | 36* | 54* | 7 | 5
CC1C(=O)N(Cc2cn(CCC3OCCO3)nn2)CCS(=O)(=O)N1Cc1ccc(-c2ccc(Cl)c(Cl)c2)cc1 (stereo unspecified) | x | x | 75* | 20 | -2 | 0 | 38* | 41 | 15* | 9
SMILES | ANO1 activ | ANO1 block | TAAR1 antag | TAAR1 ag | CRFBP-R2 block | CRFBP-R2 agonist | TAAR1 nonsel count | TAAR1 ant conf | Ga16 nonsel ag | TAAR1 ag counter
O=C(NNc1ccc(O)cc1)c1ccc(Br)cc1 | i | i | 8 | -1 | -2 | -1 | x | x | x | x
CCOc1ccc(NC(=O)Cn2sc3nc(C)cc(C)c3c2=O)cc1 | i | i | x | x | -3 | 0 | x | x | x | x
N#CCc1ccccc1C(=O)OCC(=O)N(Cc1ccccc1)Cc1ccccc1 | i | x | 64* | 14 | 16 | 5 | 29* | 51* | 6 | 4
O=S(=O)(c1ccc(F)cc1)N1CCN(c2nc(-c3cccnc3)nc3ccccc23)CC1 | i | x | 41 | 15 | -17 | 2 | x | x | x | x
O=C(c1ccco1)N(CCC(c1ccccc1)c1ccco1)Cc1ccc(F)cc1 (stereo unspecified) | i | i | x | x | 6 | 0 | x | x | x | x
Cc1cccn2c(=O)nc(SCC(=O)Nc3ccc4c(c3)OCO4)nc12 | i | i | -16 | 0 | 30 | 0 | x | x | x | x
Cc1cc(C(=O)COC(=O)Cn2c(C(F)(F)F)nc3ccccc32)c(C)n1Cc1ccco1 | i | i | 51* | 10 | 22 | -1 | 17 | 26 | 10 | 13
CCOC(=O)C1CCCN(C(=O)c2cc(Nc3ccc(OC)cc3)nc3ccccc23)C1 (stereo unspecified) | i | i | 49* | 12 | -29 | 0 | 29* | 45 | 8 | 5
CC1(C)Cc2c(sc3c2c(=O)n(-c2cccc(Cl)c2)c(=O)n3CC(N)=O)CO1 | i | i | 2 | 5 | -6 | -1 | x | x | x | x
CC(C)(C)c1cnnn1-c1ccc(NC(=O)c2ccc(Br)o2)cc1 | i | i | 58* | 7 | -38 | 0 | 12 | 16 | 2 | -1
